Results on 33 compounds are retold here after ChEMBL document CHEMBL1129491, “Synthesis of non-nucleoside analogs of toyocamycin, sangivamycin, and ++thiosangivamycin: influence of various 7-substituents on antiviral activity” (J Med Chem, 1996).

One assay concerns KB. Kind of assay: Cytotoxic activity tested against exponentially growing KB cells, determined by staining method. The format is functional, cell-based. Particulars: Homo sapiens. The procedure, abridged:
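KB cells (human oral epidermoid carcinoma) kept in MEM(H) with 10% calf serum and tested while exponentially growing. Toxicity measured by a previously described staining method. IC50 from linear regression of percent inhibition against log drug concentration; two or more experiments averaged.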

Another assay concerns Human alphaherpesvirus 1. Kind of assay: Antiviral activity against HSV-1 replication was evaluated by ELISA. Type of assay: functional, organism-based. An outline of the steps: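 HSV-1 strain S-148 ELISA following Prichard and Shipman. Drug concentrations applied to infected cultures; percent inhibition regressed linearly against log concentration and IC50 read from the regression line. Acyclovir as positive control. Most assays averaged over two or more experiments, but HSV-1 ELISAs were run once.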

The subject of assay [1] is L1210. Description: In vitro cytotoxicity against growth rate of L1210 cell at 100 uM was evaluated. Type of assay: functional, Mus musculus. The procedure, abridged:
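L1210 murine leukemia cells in Fischer's medium with 10% heat-inactivated horse serum (56 °C, 30 min), exposed to 100 μM compound. Cells counted at 0, 24, 48, 72 and 96 h. Growth rate taken as the slope of semilog cell number versus time, expressed as percent of untreated control.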

Assay [2] concerns L1210. Kind of assay: Inhibitory concentration required to decrease the growth rate of L1210 cells to one-half of the control rate. The format is functional, cell-based. Particulars: Mus musculus. The procedure, abridged:
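L1210 cells in Fischer's medium with 10% heat-inactivated horse serum, counted at 0, 24, 48, 72 and 96 h across selected compound concentrations. Growth rate is the semilog slope as percent of control. IC50 is the concentration that halves the growth rate; '>' values give the highest concentration tested.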

Assay [3] concerns Human betaherpesvirus 5. Description: Antiviral activity against Human Cytomegalovirus (HCMV) replication in a plaque reduction assay. Type of assay: functional, organism-based. The procedure, abridged:
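Towne strain HCMV (plaque-purified P0) on HFF monolayers in MEM(E) with 10% FBS. Inoculum ca. 100 PFU per 0.2 mL; compounds dissolved in the overlay medium; plaques counted after staining. IC50 from linear regression of percent inhibition against log concentration. Ganciclovir as positive control; two or more experiments averaged.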

The subject of assay [4] is Human betaherpesvirus 5. Description: Antiviral activity in Human Cytomegalovirus Viral infection was evaluated by ELISA method. The format is functional, organism-based. The procedure, abridged:
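MRC-5 cells held overnight at 37 °C, then infected with Towne HCMV at moi 0.002 PFU/cell. After 1 h adsorption, up to 10 drug concentrations added in triplicate. Fixed with 95% EtOH after 6.5 days. Blocked, then mouse anti-HCMV monoclonal (1:400, 1 h) and peroxidase anti-mouse (1:1000, 2 h). Read at 450/570 nm, background subtracted; IC50 by log-linear regression.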

Another assay has as its system HFF. Description: Cytotoxicity against HFF cells, estimated by visual scoring of cells not affected by virus infection in the plaque reduction assay. The format is functional, cell-based. Particulars: Homo sapiens. An outline of the steps:
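Uninfected areas of HFF monolayers in the HCMV plaque-reduction assay examined at 35-fold magnification. Drug-induced cytopathology scored 0–4 on the day plaques were stained and counted.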

Turning to `CCCn1cc(C(N)=O)c2c(N)ncnc21`, the IC50 – broadly, the point on the concentration scale where inhibition reaches its midpoint – in the assay on KB is 100 µM; with Human alphaherpesvirus 1, above 100 µM; with L1210 [2], 73 µM; in the assay on Human betaherpesvirus 5 [3], above 100 µM; in the assay with Human betaherpesvirus 5 [4], above 100 µM. In the assay with L1210 [1], this compound displayed a Control of 0%.

`CC(C)(C)c1ccc(Cn2cc(C(N)=O)c3c(N)ncnc32)cc1`: the IC50 was 0.9 µM with KB, 50 µM in the assay with Human alphaherpesvirus 1, 28 µM in the assay with Human betaherpesvirus 5 [3] and 100 µM with HFF.

For `C=CCn1cc(C#N)c2c(N)ncnc21`, the half-inhibitory concentration (IC50) in the assay with KB, in the assay on Human alphaherpesvirus 1 and in the assay with Human betaherpesvirus 5 [3] was above 100 µM each time. The compound also came in with a Control in the assay with L1210 [1] of 75%.

As for `CC(C)(C)c1ccc(Cn2cc(C#N)c3c(N)ncnc32)cc1`, the IC50 is 3 µM in the assay on KB, above 100 µM with Human alphaherpesvirus 1, 32 µM with Human betaherpesvirus 5 [3] and above 32 µM in the assay with HFF.

As to `Cn1cc(C(=N)S)c2c(N)ncnc21`, the 50% inhibitory concentration (IC50) with KB worked out at 15 µM; with Human alphaherpesvirus 1, 2.8 µM; in the assay with L1210 [2], 38 µM; in the assay on Human betaherpesvirus 5 [3], 1.2 µM. Besides, the Control in the assay on L1210 [1] was determined as 0%.

As to `CC(C)(C)c1ccc(Cn2cc(C(=N)S)c3c(N)ncnc32)cc1`, the IC50 is 7 µM with KB, 15 µM with Human alphaherpesvirus 1, 1.5 µM in the assay with Human betaherpesvirus 5 [3] and above 100 µM in the assay with HFF.

Regarding `Cc1ccc(Cn2cc(C(N)=O)c3c(N)ncnc32)cc1`, the 50% inhibitory concentration (IC50) with KB was above 100 µM; with Human alphaherpesvirus 1, above 100 µM; in the assay on L1210 [2] it was 20 µM; in the assay on Human betaherpesvirus 5 [3], above 100 µM; with HFF, above 100 µM. In the assay on L1210 [1], this compound gave a Control of 2%.

Regarding `COc1ccc(Cn2cc(C(=N)S)c3c(N)ncnc32)cc1`, the IC50 in the assay on KB is 28 µM; in the assay with Human alphaherpesvirus 1, 4 µM; in the assay with Human betaherpesvirus 5 [3], 0.5 µM; with HFF, 66 µM; in the assay on Human betaherpesvirus 5 [4], 0.5 µM.

`Cc1ccccc1Cn1cc(C(=N)S)c2c(N)ncnc21`: the concentration for half-maximal inhibition (IC50) was above 17 µM in the assay on KB, 0.9 µM in the assay with Human alphaherpesvirus 1, 0.1 µM with Human betaherpesvirus 5 [3] and 66 µM in the assay on HFF.

On to `Cc1ccc(Cn2cc(C#N)c3c(N)ncnc32)cc1`, for which the concentration for half-maximal inhibition (IC50) with KB, with Human alphaherpesvirus 1, in the assay with Human betaherpesvirus 5 [3] and with HFF was above 100 µM each time. Besides, the Control with L1210 [1] was found to be 64%.

For the compound `C=CCn1cc(C(N)=O)c2c(N)ncnc21`, the results for the IC50 in the assay on KB, with Human alphaherpesvirus 1 and in the assay with Human betaherpesvirus 5 [3] were 100 µM, above 100 µM and above 100 µM, respectively. The compound also displayed a Control in the assay on L1210 [1] of 66%.

Turning to `COc1ccc(Cn2cc(C#N)c3c(N)ncnc32)cc1`, the half-maximal inhibitory concentration (IC50) with KB, in the assay with Human alphaherpesvirus 1, in the assay on Human betaherpesvirus 5 [3] and with HFF was above 100 µM in each case.

For the compound `C=CCn1cc(C(N)=S)c2c(N)ncnc21`, the IC50 in the assay on KB worked out at 19 µM; with Human alphaherpesvirus 1, 4.5 µM; with L1210 [2], 38 µM; in the assay on Human betaherpesvirus 5 [3], 2.1 µM. In the assay on L1210 [1], this compound showed a Control of 0%.

Turning to `NC(=S)c1cn(COCCO)c2ncnc(N)c12`, the 50% inhibitory concentration (IC50) in the assay with KB was 115 µM; in the assay on Human alphaherpesvirus 1, 21 µM; with Human betaherpesvirus 5 [3], 8.8 µM; in the assay on HFF, above 100 µM.

`CCCn1cc(C#N)c2c(N)ncnc21`: the concentration for half-maximal inhibition (IC50) was above 100 µM with KB, above 100 µM with Human alphaherpesvirus 1, 36 µM with Human betaherpesvirus 5 [3] and above 100 µM in the assay with HFF. In the assay on L1210 [1], this compound registered a Control of 74%.

For the compound `Cn1cc(C(N)=O)c2c(N)ncnc21`, the 50% inhibitory concentration (IC50) with KB, in the assay on Human alphaherpesvirus 1 and in the assay on Human betaherpesvirus 5 [3] was above 100 µM throughout. Moreover, in the assay with L1210 [1], the Control turned out to be 89%.

`NC(=O)c1cn([C@@H]2O[C@H](CO)[C@@H](O)[C@H]2O)c2ncnc(N)c12` [SANGIVAMYCIN]: the values for the IC50 with KB and in the assay with HFF were 0.08 µM and below 0.01 µM, respectively.

For `Cc1ccc(Cn2cc(C(=N)S)c3c(N)ncnc32)cc1`, the half-maximal inhibitory concentration (IC50) with KB was 65 µM; in the assay on Human alphaherpesvirus 1, 3.5 µM; in the assay on L1210 [2], above 10 µM; with Human betaherpesvirus 5 [3], 0.1 µM; in the assay on HFF, 100 µM; in the assay on Human betaherpesvirus 5 [4], 0.15 µM. In the assay on L1210 [1], the Control is 92%.

`NC(=S)c1cn(COC(CO)CO)c2ncnc(N)c12`: the half-maximal inhibitory concentration (IC50) in the assay on KB is above 100 µM; in the assay on Human alphaherpesvirus 1, above 100 µM; in the assay on Human betaherpesvirus 5 [3], 6.2 µM; with HFF, above 100 µM.

On to `Cc1ccccc1Cn1cc(C#N)c2c(N)ncnc21`, for which the IC50 in the assay with KB was above 100 µM; in the assay on Human alphaherpesvirus 1 it was above 100 µM; with Human betaherpesvirus 5 [3], 3.4 µM; in the assay on HFF, above 100 µM; in the assay on Human betaherpesvirus 5 [4], 32 µM.

`NC(=S)c1cn(Cc2ccccc2)c2ncnc(N)c12`: the IC50 was 32 µM in the assay on KB; 7.4 µM in the assay with Human alphaherpesvirus 1; 70 µM with L1210 [2]; 0.36 µM in the assay on Human betaherpesvirus 5 [3]; above 32 µM with HFF; 0.33 µM with Human betaherpesvirus 5 [4]. For the same compound, in the assay with L1210 [1], the Control was 0%.

In the case of `COc1ccc(Cn2cc(C(N)=O)c3c(N)ncnc32)cc1`, the half-inhibitory concentration (IC50) in the assay on KB was 47 µM; in the assay with Human alphaherpesvirus 1, 35 µM; in the assay on Human betaherpesvirus 5 [3] it was 13 µM; with HFF it was above 32 µM.

In the case of `CCCn1cc(C(=N)S)c2c(N)ncnc21`, the IC50 is 17 µM in the assay on KB, 12 µM in the assay on Human alphaherpesvirus 1, 1.2 µM with Human betaherpesvirus 5 [3] and 25 µM in the assay on HFF. This compound also returned a Control with L1210 [1] of 79%.

As for `N#Cc1cn(Cc2ccccc2)c2ncnc(N)c12`, the IC50 with KB was above 100 µM; in the assay on Human alphaherpesvirus 1, 90 µM; in the assay with Human betaherpesvirus 5 [3], above 100 µM; in the assay with HFF, above 100 µM. Further, the Control in the assay with L1210 [1] is on record as 60%.

In the case of `Cc1ccccc1Cn1cc(C(N)=O)c2c(N)ncnc21`, the IC50 in the assay on KB is above 100 µM; in the assay on Human alphaherpesvirus 1 it was above 100 µM; in the assay on Human betaherpesvirus 5 [3], 15 µM; in the assay on HFF, above 100 µM.

For `NC(=S)c1c[nH]c2ncnc(N)c12`, the IC50 in the assay on KB is 25 µM; in the assay with Human alphaherpesvirus 1 it was 35 µM; in the assay with Human betaherpesvirus 5 [3], 1.6 µM; in the assay on HFF, above 32 µM.

Consider `N#Cc1cn([C@@H]2O[C@H](CO)[C@@H](O)[C@H]2O)c2ncnc(N)c12` [TOYOCAMYCIN], for which the IC50 in the assay on KB was 0.03 µM; with HFF, below 0.01 µM.

In the case of `NC(=S)c1cn([C@@H]2O[C@H](CO)[C@@H](O)[C@H]2O)c2ncnc(N)c12`, the IC50 in the assay on Human betaherpesvirus 5 [3] and with HFF was 0.2 µM in each case.

On to `N#Cc1c[nH]c2ncnc(N)c12` [TOYOCAMYCIN AGLYCONE], for which the concentration for half-maximal inhibition (IC50) was 18 µM in the assay on KB, above 100 µM in the assay on Human alphaherpesvirus 1, 3.9 µM in the assay with Human betaherpesvirus 5 [3] and 10 µM with HFF.

For the compound `Cc1cccc(Cn2cc(C(=N)S)c3c(N)ncnc32)c1`, the IC50 was 30 µM with KB, 15 µM in the assay on Human alphaherpesvirus 1, 0.25 µM with Human betaherpesvirus 5 [3] and 66 µM in the assay on HFF.

As for `NC(=O)c1cn(Cc2ccccc2)c2ncnc(N)c12`, the IC50 in the assay on KB was 75 µM; in the assay with Human alphaherpesvirus 1, 33 µM; in the assay on L1210 [2], 16 µM; in the assay with Human betaherpesvirus 5 [3], above 100 µM; in the assay with HFF, above 32 µM. The compound also yielded a Control with L1210 [1] of 0%.

`Cc1cccc(Cn2cc(C(N)=O)c3c(N)ncnc32)c1`: the IC50 in the assay on KB, in the assay with Human alphaherpesvirus 1, in the assay on Human betaherpesvirus 5 [3] and in the assay on HFF was above 100 µM throughout.

As for `Cn1cc(C#N)c2c(N)ncnc21`, the IC50 with KB, in the assay on Human alphaherpesvirus 1, with Human betaherpesvirus 5 [3] and with Human betaherpesvirus 5 [4] was above 100 µM each time. In the assay with L1210 [1], this compound came in with a Control of 87%.
